Results on two molecules are retold here after ChEMBL document CHEMBL4425095, “Novel Cephalosporins Selectively Active on Nonreplicating Mycobacterium tuberculosis” (J Med Chem, 2016).

Broadly, the MIC90 is the lowest concentration that inhibits either 90% of growth or 90% of the strains tested, depending on the study.

The subject of the test is Mycobacterium tuberculosis. Nature of the test: Antibacterial activity against replicating Mycobacterium bovis BCG measured at OD580 = 0.01. The note with it: variant bovis BCG. Format: functional. In outline:
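Replicating organisms in the paper's earlier-described bacteriologic medium; 200 μL of cells at OD580 0.01 exposed to DMSO vehicle or drug in 96-well plates; growth read by optical density.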

`CCCOC(=O)C1=C(C)CS[C@@H]2[C@H](NC(=O)COc3ccccc3)C(=O)N12` gave an MIC90 greater than 100 µg/mL. `CC1=C(c2nc(C)no2)N2C(=O)[C@@H](NC(=O)COc3ccccc3)[C@H]2SC1` registered an MIC90 greater than 100 µg/mL.
